Screens from PubChem BioAssay.
HePTP inh: inhibitors of human HePTP phosphatase, primary screen, biochemical, absorbance, leukemia target; Tyrosine-protein phosphatase non-receptor type 7 (Homo sapiens), P35236; recombinant HePTP phosphatase activity, OD absorbance; inhibition, % at 20 µM; 110,000 tested, 0.64% active; AID 521, 2006; in the data active = inhibition above about 50%;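 note: plate controls were vehicle for no effect and reference inhibitor for full effect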
PLAP act: PLAP enzyme activators, biochemical, luminescence, HTS; activation fold at 20 µM; purified PLAP enzyme, luminescent substrate read-out; hits give high values; AID 696, 2007; 96,000 tested, 1.2% active; in the data active = activation fold above about 2
Target sequence (P05187 whole entry, looked up): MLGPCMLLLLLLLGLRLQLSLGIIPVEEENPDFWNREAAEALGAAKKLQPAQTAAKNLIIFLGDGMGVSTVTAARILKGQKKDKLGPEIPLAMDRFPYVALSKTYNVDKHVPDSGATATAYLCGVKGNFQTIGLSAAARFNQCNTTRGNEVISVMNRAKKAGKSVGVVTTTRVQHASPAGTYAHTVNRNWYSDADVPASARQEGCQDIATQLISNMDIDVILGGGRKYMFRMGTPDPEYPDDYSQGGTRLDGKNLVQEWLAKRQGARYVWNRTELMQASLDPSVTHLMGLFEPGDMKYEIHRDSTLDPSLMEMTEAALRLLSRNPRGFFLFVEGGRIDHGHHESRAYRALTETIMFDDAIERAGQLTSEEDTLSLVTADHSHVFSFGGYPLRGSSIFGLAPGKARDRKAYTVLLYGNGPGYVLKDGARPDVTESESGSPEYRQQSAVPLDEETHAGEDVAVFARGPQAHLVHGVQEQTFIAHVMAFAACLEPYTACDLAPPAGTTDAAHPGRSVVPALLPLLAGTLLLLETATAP
PostGolgi ctrl: growth inhibition of yeast control strain, primary screen, counter-screen for post-Golgi transport modulator project; efflux-deficient yeast background strain, growth absorbance A615, 16 h; inhibition, % at 10 µM; 98,000 tested, 5% active; AID 738, 2007
PostGolgi yeast: phenotypic screen on post-Golgi transport, primary screen; post-Golgi transport phenotypic cell assay; 98,000 tested, 0.9% active; AID 739, 2007; inhibition, % at 10 µM;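 note: yeast cells grown in 1536-well plates; yeast grown about 18 h at 30C before absorbance read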
E coli WT exp: growth inhibitors of wild-type E. coli, primary screen, strain BW25113, expanded library, OD600. OD600 absorbance. growth inhibition, % at 100 µM. 98,000 tested, 0.15% active;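 active = growth inhibition above about 50% at one test dose, limit read from the data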;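 note: growth measured after 20 h incubation at 37 °C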
Ecoli tolC: growth inhibitors of E. coli tolC mutant, primary screen, strain BW25113 ΔtolC::kan, 384-well; OD615; growth inhibition, % at 10 µM (by protocol); 65,000 tested, 2.2% active; AID 573, 2007;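 active = growth inhibition at or above a cutoff equal to the mean over every tested compound plus 3 SD, cut at about 60% in these data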;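 note: growth measured after 20 h incubation at 37 °C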
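Doses: one dose of 10 µM final / Material: E. coli BW25113 ΔtolC::kan, tolC deletion mutant strain / Buffer or medium: LB with kanamycin 50 µg/mL / Evaluation: percent growth inhibition / Detection: optical density read at 615 nm / Incubation: 37 °C, 20 h exposure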
An asterisk follows results filed as active; · = no result shown. Shown are actives, neighbours in structure and some others; about 5.4% of the full set was active somewhere. Cut-off read from the data, not from the text of the source, unless noted: active = inhibition above about 30%; inactive = the rest.

SMILES	HePTP inh	PLAP act	PostGolgi ctrl	PostGolgi yeast	E coli WT exp	Ecoli tolC
C=CCOc1ccc(/C=C2/C(=O)NN(c3ccc(C(=O)OCC)cc3)C2=O)cc1OC	60*	·	·	·	·	·
Cc1cc(Br)ccc1NC(=O)CNC(=O)CSc1n[nH]c(N)n1	6	1.9	14	-7	4	-16
O=C(NCc1ccc(F)cc1)C1CCC(=O)N1C1CCCCC1 (stereo not given)	-8	1	35*	-3	7	2
COc1cc(N)c(Cl)cc1NC(=O)c1ccccc1	4	0.9	39*	8	3	-5
Cc1ccc(Nc2ncccc2C(=O)NCc2cccs2)c(C)c1	·	0.9	44*	-2	-22	·
O=C(c1ccc(COc2c(F)c(F)cc(F)c2F)o1)N1CCN(c2ccc(Cl)cc2)CC1	-5	0.9	15	-3	-7	62*
CC(C)(C)c1ccc(OCC(O)CN2CCN(c3ccccc3)CC2)cc1 (stereo not given)	4	·	·	·	·	·
O=S(=O)(c1ccccc1)c1nc(-c2cccs2)oc1NCC1CCCO1 (stereo not given)	-10	1.2	8	-4	5	25
CCOc1ccc(C2C(C#N)=C(N)SC(N)=C2C#N)c(OCC)c1	11	1.1	8	14	-8	10
CCOC(=O)c1c(-c2ccccc2)oc2ccc(OC)cc12	·	1.4	31*	24	2	·
COc1ccc(N2CCN(c3oc(-c4ccco4)nc3C#N)CC2)cc1	0	0.8	-3	32*	8	34
O=C(NCc1ccco1)c1cnn2c(C(F)F)cc(-c3ccccc3)nc12	3	0.8	10	21	-8	-2
CC(C)(C)c1ccc(OCC(=O)NCc2ccco2)c(Br)c1	-6	1	12	7	3	100*
O=C(Nc1nc(-c2ccccc2)cs1)c1ccc2c(c1)OCO2	-10	·	·	·	·	·
CCCC(=O)Nc1ccc(Cl)c(NC(=O)c2cccnc2Cl)c1	·	1.1	3	45*	4	·
Cn1c(Sc2ccc(Br)cc2)c(C=O)c2ccccc21	·	1.1	32*	-2	-17	·
CCC(CC)C(=O)NCCc1cc2ccc(OC)cc2[nH]c1=O	8	1	6	-2	-6	-13
COC(=O)C1(S(=O)(=O)c2ccc(Cl)cc2)CC1	3	·	·	·	·	·
O=C1N/C(=N/N=C\c2cccc([N+](=O)[O-])c2)SC1Cc1ccc(Br)cc1 (stereo not given)	6	·	·	·	·	·
Cc1ccc(C)n1/N=C1\NC(=O)CS1	99*	·	·	·	·	·
C=CCN1C(=Nc2cccnc2)SCC1(O)c1ccc(C)cc1 (stereo not given)	9	0.9	43*	6	3	37
COc1ccc(-c2c(C)nn(-c3ccccc3)c2N)cc1	·	0.8	38*	1	5	·
Cc1cc(C)cc(Oc2nc(-c3ccccc3)cc(C)c2S(C)(=O)=O)c1	·	1.4	45*	0	-8	·
CC(C)(CN1CCCCC1)NS(=O)(=O)c1ccc(Cl)cc1	5	0.9	19	-9	5	-2
Cc1cc(C)c(C#N)c(SCC(=O)N2CCN(Cc3ccccc3)CC2)n1	0	1.6	31*	16	-2	9
SMILES	HePTP inh	PLAP act	PostGolgi ctrl	PostGolgi yeast	E coli WT exp	Ecoli tolC
Cc1ccc(CNc2nc(N)c([N+](=O)[O-])c(Nc3cccc(F)c3)n2)cc1	·	0.7	46*	-6	-16	·
COc1ccc(C(=O)Nc2ncc(Br)cc2Br)cc1[N+](=O)[O-]	2	·	·	·	·	·
CCN1C(=O)/C(=C\c2ccc(O)cc2O)SC1=S	1	·	·	·	·	·
Cc1ccccc1NC(=O)C1CC(=O)N(c2ccccc2)C1 (stereo not given)	13	·	·	·	·	·
Cn1nc(-c2ccc(Cl)cc2)c2cc(C(=O)N3CCN(c4ccccn4)CC3)sc21	-3	1.6	52*	-5	-11	20
COc1ccc(C(=O)NNC(=O)CSc2nnc(COc3ccc4ccccc4c3)n2C)cc1	·	1	5	-6	-9	·
Cc1cc(=O)[nH]c(SCC(=O)N2CCOCC2)n1	7	·	·	·	·	·
Cc1ccnc2c(N3C(=O)C4C5c6ccccc6C(c6ccccc65)C4C3=O)cccc12 (stereo not given)	·	1.1	74*	69*	-5	·
Cc1oc2c(CN(C)C)c(O)ccc2c(=O)c1-c1ccc2ccccc2n1	2	1.2	35*	-6	6	-9
O=C(CSc1ncccc1C(=O)O)Nc1ccccc1	12	·	·	·	·	·
CC(=O)Nc1nc(COc2ccccc2)cs1	0	0.9	13	-1	12	7
CCOC(=O)Cc1csc(NC(=O)c2ccc(S(=O)(=O)N3CCCCC3)cc2)n1	11	1	6	2	-1	62*
CC(=O)Nc1ccccc1C(=O)N1CCN(c2ccccc2)CC1	-9	·	·	·	·	·
N#Cc1c(Nc2ccccc2)ccn(CC(=O)c2ccccc2)c1=O	3	·	·	·	·	·
O=c1cc(N2CCCCC2)c(-c2ccccc2)nn1Cc1ccccc1Cl	·	1.2	44*	-4	-7	·
CSc1nc(O)c(Cc2ccccc2)c(=O)n1-c1ccccc1	-1	·	·	·	·	·
COc1ccc2c(c1)c(=O)oc1cc(OCC(=O)N3CCCC(C)C3)ccc12 (stereo not given)	2	1.3	59*	5	-4	24
COc1ccc(-n2nc3cc(C)c(NC(=O)Cc4ccccc4)cc3n2)cc1	0	·	·	·	·	·
N#C/C(=C/c1ccc(Sc2nc3ccccc3[nH]2)o1)c1cccc(F)c1	·	1.7	55*	2	-18	·
CCCCC(CC)Cn1c2nc3ccccc3nc2c2c(=N)oc(C)nc21 (stereo not given)	23	1.4	72*	0	-3	1
COc1ccc(Br)cc1C(=O)Nc1cccc(NC(=O)c2ccccc2C)c1	6	·	·	·	·	·
COc1ccc(N(CC(=O)Nc2cccc(OC)c2)S(=O)(=O)c2c(C)nn(C)c2C)cc1	9	1.3	5	-4	1	-15
CCOc1cc(OCC)cc(C(=O)Nc2ccc3oc(-c4ccccc4F)nc3c2)c1	-7	·	·	·	·	·
COc1cc(C2NC(=O)NC(C)=C2C(=O)OCCC#N)cc(OC)c1OC (stereo not given)	-15	·	·	·	·	·
C/C(=N\N=C(/N)SC1CC(=O)N(c2ccccc2)C1=O)c1cccs1 (stereo not given)	·	1.2	3	7	1	·
SMILES	HePTP inh	PLAP act	PostGolgi ctrl	PostGolgi yeast	E coli WT exp	Ecoli tolC
Cc1ccccc1NS(=O)(=O)c1ccc(NC(=O)CSCc2ccc(Br)cc2)cc1	·	0.9	91*	96*	-15	·
CC(=O)c1ccc(-n2nnnc2SCC(=O)NNC(=O)c2ccco2)cc1	·	2.2*	43*	6	2	·
O=S(=O)(NCc1ccncc1)c1cc(Cl)ccc1Cl	-13	·	·	·	·	·
N#C/C(=C/c1ccc(-c2ccccc2C(=O)O)o1)C(=O)Nc1cccc(Br)c1	4	·	·	·	·	·
CN1C(=O)/C(=C/C=C/c2ccco2)SC1=S	52*	·	·	·	·	·
Cc1[nH]nc(SCC(=O)N2CCCCC2)c1[N+](=O)[O-]	·	0.9	5	7	6	·
CCCCc1nc(SCC(=O)Nc2ncccn2)n[nH]1	·	1.1	8	4	-6	·
